Assay results as given in ChEMBL document CHEMBL1152984, “Design, synthesis, and structure-activity relationships of benzophenone-based tetraamides as novel antibacterial agents” (J Med Chem, 2009).
≈ marks a conversion by molar mass, not a printed value. Calls of active or inactive are those of the source. No cut-off for these calls is given here.

Legend:
Staphylococcus aureus [1] = test: Antibacterial activity against Staphylococcus aureus ATCC 29213 assessed as inhibition of lipid synthesis at 8 times MIC treated 5 mins before [3H]glycerol challenge measured after 60 mins by [3H]glycerol incorporation assay; assay type: functional, organism-based
In short: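 S. aureus at early exponential phase, 0.1 mL cells in triplicate tubes with agent (0.25-4.0 μg/mL) or cerulenin control. Pre-incubated 5 min at room temperature before adding [3H]glycerol at 0.5 μCi. After centrifugation, the organic phase was dried and counted by liquid scintillation.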

Nucleic Acid [2] = test: Binding affinity to DNA AT hairpin (5'-CGAAAAACAAAAAGTTTTTCG- 3') oligonucleotide by ethidium bromide displacement assay; assay type: nucleic-acid assay
In short: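 DNA binding: ethidium bromide (4.0 μM) and AT hairpin (8.0 μM) in 0.1 M Tris-HCl with 25 mM NaCl, pH 7.0, were titrated with compound. Fluorescence (ex 545, em 595 nm) was read after 5 min and corrected for volume. K = K_EB[E]/[agent], where [agent] is the concentration that lowers fluorescence by 50%.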

Staphylococcus aureus [3] = test: Antibacterial activity against vancomycin-resistant Staphylococcus aureus; assay type: functional
Staphylococcus aureus [4] = test: Antibacterial activity against methicillin-resistant Staphylococcus aureus; assay type: functional
Staphylococcus aureus [5] = test: Antibacterial activity against Staphylococcus aureus assessed as depolarization at 32 mg/L measured for 60 mins by fluorescence spectrophotometer relative to nisin; assay type: functional, organism-based
In short: (§1)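 Cells were loaded with 0.4 μM diSC3(5) for 1 h at 37 °C, then KCl was added. After compound addition in a stirred cuvette at 37 °C, fluorescence (ex 622, em 670 nm) was followed for 60 min. Cells plus dye gave the background; the change was expressed as % of the nisin control (100%).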

Staphylococcus aureus [6] = test: Antibacterial activity against Staphylococcus aureus ATCC 29213 assessed as inhibition of RNA synthesis at 8 times MIC treated 5 mins before [3H]uridine challenge measured after 30 mins by [3H]uridine incorporation assay; assay type: functional, organism-based
In short: (§2)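 Cells were added to triplicate wells with compound (0.25-4.0 μg/mL), with 5% DMSO as the no-drug control; protein-synthesis reactions used M9 minimal medium. After 5 min at room temperature, 0.5-1.0 μCi of [3H]thymidine, uridine, N-acetylglucosamine or leucine was added. Reactions ran 15-30 min (60 min for cell wall). Cold-TCA precipitates were filtered, washed and scintillation-counted.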

Staphylococcus aureus [7] = test: Antibacterial activity against Staphylococcus aureus ATCC 29213 assessed as inhibition of protein synthesis at 8 times MIC treated 5 mins before [3H]leucine challenge measured after 30 mins by [3H]leucine incorporation assay; assay type: functional, organism-based; in short: as §2
Escherichia coli = test: Antibacterial activity against Escherichia coli; assay type: functional
Nucleic Acid [8] = test: Binding affinity to Staphylococcus aureus DNA at 25 to 200 ug/mL by Hoescht dye competition assay; assay type: nucleic-acid assay
In short: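 Compounds at 25, 50, 100, 150 and 200 mg/L were added in triplicate, and the drop in emission at 461 nm was measured against Hoechst-stained untreated cells.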

CHO = test: Cytotoxicity against CHO cells assessed as cell viability at 25 to 100 times MIC after 24 hrs by MTS assay; assay type: cell-based, Cricetulus griseus; conditions: chinese hamster
In short: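 CHO cells in RPMI-1640 were seeded at 5000 cells/well, allowed to attach overnight, then exposed to 25, 50 and 100 mg/L for 24 h. MTS was added for 120 min and absorbance read at 505 nm. Results are % versus untreated controls (with or without 5% DMSO), from at least three experiments.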

Enterococcus = test: Antibacterial activity against vancomycin-resistant Enterococcus; assay type: functional
Staphylococcus aureus [9] = test: Antibacterial activity against glycopeptide-intermediate Staphylococcus aureus; assay type: functional
Nucleic Acid [10] = test: Binding affinity to Escherichia coli DNA at 25 to 200 ug/mL by Hoescht dye competition assay; assay type: nucleic-acid assay
Staphylococcus aureus [11] = test: Antibacterial activity against Staphylococcus aureus assessed as depolarization at […] measured for 60 mins by fluorescence spectrophotometer relative to nisin; assay type: functional, organism-based; in short: as §1
Staphylococcus aureus [12] = test: Antibacterial activity against Staphylococcus aureus ATCC 29213 assessed as inhibition of protein synthesis at 0.5 to 8 times MIC treated 5 mins before [3H]leucine challenge measured after 30 mins by [3H]leucine incorporation assay; assay type: functional, organism-based; in short: as §2
Staphylococcus aureus [13] = test: Antibacterial activity against Staphylococcus aureus ATCC 29213 assessed as inhibition of RNA synthesis at 0.5 to 8 times MIC treated 5 mins before [3H]uridine challenge measured after 30 mins by [3H]uridine incorporation assay; assay type: functional, organism-based; in short: as §2
Staphylococcus aureus [14] = test: Antibacterial activity against Staphylococcus aureus ATCC 29213 assessed as inhibition of DNA synthesis at 0.5 to 8 times MIC treated 5 mins before [3H]thymidine challenge measured after 30 mins by [3H]thymidine incorporation assay; assay type: functional, organism-based; in short: as §2
Staphylococcus aureus [15] = test: Antibacterial activity against Staphylococcus aureus assessed as depolarization at 4 mg/L measured for 60 mins by fluorescence spectrophotometer relative to nisin; assay type: functional, organism-based; in short: as §1
Staphylococcus aureus [16] = test: Antibacterial activity against Staphylococcus aureus ATCC 29213 assessed as inhibition of lipid synthesis at 0.5 to 8 times MIC treated 5 mins before [3H]glycerol challenge measured after 60 mins by [3H]glycerol incorporation assay; assay type: functional, organism-based
In short: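 Lipid synthesis: early-exponential S. aureus was mixed in triplicate with compound (0.25-4.0 μg/mL) or cerulenin. After 5 min at room temperature, [3H]glycerol (0.5 μCi) was added. Mixtures were centrifuged, and the organic phase was dried and counted by liquid scintillation.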

Staphylococcus aureus [17] = test: Antibacterial activity against Staphylococcus aureus ATCC 29213 assessed as inhibition of cell wall synthesis at 0.5 to 8 times MIC treated 5 mins before [3H]N-acetylglucosamine challenge measured after 30 mins by [3H]N-acetylglucosamine incorporation assay; assay type: functional, organism-based
Staphylococcus aureus [18] = test: Antibacterial activity against Staphylococcus aureus ATCC 29213 assessed as inhibition of DNA synthesis at 8 times MIC treated 5 mins before [3H]thymidine challenge measured after 30 mins by [3H]thymidine incorporation assay; assay type: functional, organism-based; in short: as §2
Staphylococcus aureus [19] = test: Antibacterial activity against Staphylococcus aureus ATCC 29213 assessed as inhibition of cell wall synthesis at 8 times MIC treated 5 mins before [3H]N-acetylglucosamine challenge measured after 30 mins by [3H]N-acetylglucosamine incorporation assay; assay type: functional, organism-based
In short: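 Culture added to triplicate wells with agent (0.25-4.0 μg/mL) or 5% DMSO no-drug control. Pre-incubated 5 min at room temperature, then [3H]N-acetylglucosamine at 0.5-1.0 μCi. Stopped with cold 5% TCA and held 30 min on ice. Precipitate filter-collected, washed, and scintillation counted. Vancomycin was the positive control.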

SMILES	Ka (Nucleic Acid [2]) [×10⁶ /M]	MIC (Staphylococcus aureus [3]) [µg/mL]	MIC (Staphylococcus aureus [4]) [µg/mL]	further results
C/C=C/C/C=C/CCC(=O)[C@H]1O[C@H]1C(N)=O	–	–	–	Activity (Staphylococcus aureus [1]): Active
Cn1cc(NC(=O)CCCCCCCCCCCC(=O)Nc2cc(C(=O)NCCN3CCCC3)n(C)c2)cc1C(=O)NCCN1CCCC1	0.021	> 32	> 32	Activity (Staphylococcus aureus [5]): inactive
CO[C@H]1/C=C/O[C@@]2(C)Oc3c(C)c(O)c4c(O)c(c(/C=N/N5CCN(C)CC5)c(O)c4c3C2=O)NC(=O)/C(C)=C\C=C\[C@H](C)[C@H](O)[C@@H](C)[C@@H](O)[C@@H](C)[C@H](OC(C)=O)[C@@H]1C	–	–	–	Activity (Staphylococcus aureus [6]): Active
CN(C)c1ccc(NC(=O)c2cc(NC(=O)c3ccc(C(=O)c4ccc(C(=O)Nc5cc(C(=O)Nc6ccc(N(C)C)cc6)n(C)c5)cc4)cc3)cn2C)cc1	0.391	> 32	> 32	–
CC(=O)NC[C@H]1CN(c2ccc(N3CCOCC3)c(F)c2)C(=O)O1	–	–	–	Activity (Staphylococcus aureus [7]): Active
Cn1cc(NC(=O)c2ccc(C(=O)c3ccc(C(=O)Nc4cc(C(=O)NCCN5CCCC5)n(C)c4)cc3)cc2)cc1C(=O)NCCN1CCCC1	0.679	2 (≈ 2.83 µM)	1 (≈ 1.41 µM)	MIC (Escherichia coli): 16 µg/mL (≈ 22.6 µM); Activity (Nucleic Acid [8]): Active; Activity (CHO): Not Active; MIC (Enterococcus): 4 µg/mL (≈ 5.66 µM); MIC (Staphylococcus aureus [9]): 0.5 µg/mL (≈ 0.707 µM); Activity (Nucleic Acid [10]): Active; Activity (Staphylococcus aureus [11]): Active
CN(C)CCCNC(=O)c1cc(NC(=O)c2ccc(C(=O)c3ccc(C(=O)Nc4cc(C(=O)NCCCN(C)C)n(C)c4)cc3)cc2)cn1C	1	16 (≈ 23.4 µM)	8 (≈ 11.7 µM)	MIC (Staphylococcus aureus [9]): 8 µg/mL (≈ 11.7 µM)
Cn1cc(NC(=O)c2ccc(C(=O)c3ccc(C(=O)Nc4cn(C)c(C(=O)NCCN5CCCC5)n4)cc3)cc2)nc1C(=O)NCCN1CCCC1	–	32 (≈ 45.1 µM)	32 (≈ 45.1 µM)	–
Cn1cc(NC(=O)c2ccc(C(=O)c3ccc(C(=O)Nc4cc(C(=O)NCCN5CCCCC5)n(C)c4)cc3)cc2)cc1C(=O)NCCN1CCCCC1	0.931	1 (≈ 1.36 µM)	0.5 (≈ 0.68 µM)	MIC (Escherichia coli): 16 µg/mL (≈ 21.8 µM); Activity (Staphylococcus aureus [12]): inactive; Activity (Staphylococcus aureus [13]): inactive; Activity (CHO): Not Active; MIC (Enterococcus): 4 µg/mL (≈ 5.44 µM); Activity (Staphylococcus aureus [14]): inactive; Activity (Staphylococcus aureus [15]): Active; MIC (Staphylococcus aureus [9]): 0.5 µg/mL (≈ 0.68 µM); Activity (Staphylococcus aureus [16]): inactive; Activity (Staphylococcus aureus [17]): inactive
Cn1cc(NC(=O)CCCCCCCCCCCC(=O)Nc2cc(C(=O)NCCN3CCCCC3)n(C)c2)cc1C(=O)NCCN1CCCCC1	0.0125	> 32	> 32	–
Cn1cc(NC(=O)c2ccccc2)cc1C(=O)NCCN1CCCCC1	0.173	> 32	> 32	–
Cn1cc(NC(=O)c2ccccc2)cc1C(=O)NCCN1CCCC1	0.11	> 32	> 32	–
Cn1cc(NC(=O)c2ccc(C(O)c3ccc(C(=O)Nc4cc(C(=O)NCCN5CCCC5)n(C)c4)cc3)cc2)cc1C(=O)NCCN1CCCC1	0.175	> 32	> 32	–
Cn1cc(NC(=O)c2ccc(C(O)c3ccc(C(=O)Nc4cc(C(=O)NCCN5CCCCC5)n(C)c4)cc3)cc2)cc1C(=O)NCCN1CCCCC1	0.0098	> 32	> 32	–
Cn1cc(NC(=O)c2ccc(C(=O)c3ccc(C(=O)Nc4cn(C)c(C(=O)NCCN5CCCCC5)n4)cc3)cc2)nc1C(=O)NCCN1CCCCC1	–	8 (≈ 10.9 µM)	4 (≈ 5.43 µM)	Activity (Nucleic Acid [8]): Active; Activity (Nucleic Acid [10]): Active
Cn1cc(NC(=O)c2ccc(C(=O)c3ccc(C(=O)Nc4cn(C)c(C(=O)NCCN5CCOCC5)n4)cc3)cc2)nc1C(=O)NCCN1CCOCC1	–	> 32	> 32	–
Cn1cc(NC(=O)c2ccc(C(=O)c3ccc(C(=O)Nc4cc(C(=O)NCCN5CCOCC5)n(C)c4)cc3)cc2)cc1C(=O)NCCN1CCOCC1	–	8 (≈ 10.8 µM)	4 (≈ 5.41 µM)	–
Cn1cc(NC(=O)c2ccc(C(=O)c3ccccc3)cc2)cc1C(=O)NCCN1CCCC1	0.106	–	–	–
O=C(O)c1cn(C2CC2)c2cc(N3CCNCC3)c(F)cc2c1=O	–	–	–	Activity (Staphylococcus aureus [18]): Active
Cn1cc(NC(=O)c2ccc(C(=O)c3ccccc3)cc2)cc1C(=O)NCCN1CCCCC1	0.227	–	–	–
Cn1cc(NC(=O)c2ccc(Cc3ccc(C(=O)Nc4cc(C(=O)NCCN5CCCC5)n(C)c4)cc3)cc2)cc1C(=O)NCCN1CCCC1	0.154	> 32	> 32	–
CN(C)c1ccc(NC(=O)c2nc(NC(=O)c3ccc(C(=O)c4ccc(C(=O)Nc5cn(C)c(C(=O)Nc6ccc(N(C)C)cc6)n5)cc4)cc3)cn2C)cc1	–	> 32	> 32	–
CN1CCN(CCCNC(=O)c2cc(NC(=O)c3ccc(C(=O)c4ccc(C(=O)Nc5cc(C(=O)NCCCN6CCN(C)CC6)n(C)c5)cc4)cc3)cn2C)CC1	0.108	> 32	> 32	Activity (Nucleic Acid [8]): inactive; Activity (Nucleic Acid [10]): inactive
CN[C@H](CC(C)C)C(=O)N[C@H]1C(=O)N[C@@H](CC(N)=O)C(=O)N[C@H]2C(=O)N[C@H]3C(=O)N[C@H](C(=O)N[C@H](C(=O)O)c4cc(O)cc(O)c4-c4cc3ccc4O)[C@H](O)c3ccc(c(Cl)c3)Oc3cc2cc(c3O[C@@H]2O[C@H](CO)[C@@H](O)[C@H](O)[C@H]2O[C@H]2C[C@](C)(N)[C@H](O)[C@H](C)O2)Oc2ccc(cc2Cl)[C@H]1O	–	–	–	Activity (Staphylococcus aureus [19]): Active
Cn1cc(NC(=O)c2ccc(Cc3ccc(C(=O)Nc4cc(C(=O)NCCN5CCCCC5)n(C)c4)cc3)cc2)cc1C(=O)NCCN1CCCCC1	0.0238	> 32	> 32	–
